14 compounds from ChEMBL document CHEMBL3588846, “Aryl Pyrazoles as Potent Inhibitors of Arginine Methyltransferases: Identification of the First PRMT6 Tool Compound” (ACS Med Chem Lett, 2015) can be followed below.

Molecules are shown by their SMILES. pIC50: −log10 of the molar value. Calls of active or inactive are those of the source. The calls are words filed in the database; no cut-off is given here.

The target in series [1] is T1, Protein arginine N-methyltransferase 6 (Homo sapiens, UniProt Q96LA8). Kind of series: Inhibition of FLAG and hexa-histidine tagged full-length human PRMT6 expressed in HEK293F cells pre-incubated for 30 mins before addition of a [3H]SAM and peptide mix. The series is classed as cell-based.
T1 sequence (Q96LA8 whole entry): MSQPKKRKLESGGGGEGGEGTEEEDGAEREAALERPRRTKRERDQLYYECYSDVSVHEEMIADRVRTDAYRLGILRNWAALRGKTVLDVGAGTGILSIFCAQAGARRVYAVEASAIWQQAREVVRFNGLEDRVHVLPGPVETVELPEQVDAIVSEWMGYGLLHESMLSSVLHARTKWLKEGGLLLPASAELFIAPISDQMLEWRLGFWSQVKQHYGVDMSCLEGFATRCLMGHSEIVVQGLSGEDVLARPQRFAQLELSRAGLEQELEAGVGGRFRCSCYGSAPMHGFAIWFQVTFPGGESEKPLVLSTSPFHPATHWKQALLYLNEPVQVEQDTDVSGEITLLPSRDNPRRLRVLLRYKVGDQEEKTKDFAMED
Series [2] has as its target Protein arginine N-methyltransferase 8 (Homo sapiens, UniProt Q9NR22). Kind of series: Inhibition of N-terminal GST tagged full-length human PRMT8 expressed in Escherichia coli (BL21(DE3) pre-incubated for 30 mins before addition of a [3H]SAM and peptide mix.
The target in series [3] is T1, Protein arginine N-methyltransferase 6. Kind of series: Inhibition of his-tagged PRMT6 (unknown origin) expressed in human A375 cells assessed as reduction in H3R2 methylation at 0.01 to 20 uM incubated for 48 hrs by Western blot method. It is filed as cell-based, A-375. A general note: Immunoblotting shows a protein as a band on a membrane.
Series [4] concerns the target T2, Protein arginine N-methyltransferase 1 (Homo sapiens, UniProt Q99873). Kind of series: Inhibition of N-terminal GST tagged full-length human PRMT1 expressed in high five insect cells pre-incubated for 30 mins before addition of a [3H]SAM and peptide mix.
In the next series the test system is A-375. Kind of series: Effect on PRMT6 expression in human A375 cells transfected with his-tagged PRMT6 at 0.01 to 20 uM incubated for 48 hrs by Western blot method. It is filed as functional, cell-based. The gist of the method:
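A375 cells were transfected with a PRMT6 expression construct, with empty vector as the control, and PRMT6 was overexpressed for 48 h. Compound exposure also lasted 48 h. PRMT6 protein levels were then checked in the treated cells.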

Series [5] addresses T2, Protein arginine N-methyltransferase 1. Kind of series: Inhibition of PRMT1 in human A375 cells assessed as effect on monomethyl R*GG motif methylation at 0.01 to 20 uM incubated for 48 hrs by Western blot method. It is filed as cell-based, A-375.
The nature of series [6]: Unbound fraction in Sprague-Dawley rat plasma at 1 uM at 37 degC by equilibrium dialysis and LC-MS/MS method. It is filed as ADME, cell-free. A general note: Equilibrium dialysis compares concentrations on both sides of a semipermeable membrane.
The nature of series [7]: Unbound fraction in human plasma at 1 uM at 37 degC by equilibrium dialysis and LC-MS/MS method. It is filed as ADME, cell-free.
The nature of series [8]: Permeability of the compound at 10 uM at pH 7.4 by LC-MS/MS based PAMPA method. It is filed as physicochemical. As to conditions: read-out: permeability. For orientation: The PAMPA barrier holds no transporters, so it reflects passive diffusion.
Series [9] can be described thus: Oral bioavailability in rat. The series is classed as ADME, organism-based. The note with it: in vivo.
Series [10] in a line: Clearance in Sprague-Dawley rat at 1 mg/kg, iv administered as single dose by LC-MS/MS method. As to conditions: in vivo. The series is classed as ADME, organism-based.
Series [11] is described as follows: Volume of distribution at steady state in Sprague-Dawley rat at 1 mg/kg, iv administered as single dose by LC-MS/MS method. It is filed as ADME, organism-based. As to conditions: in vivo, read-out: Vdss.
A short description of series [12]: Terminal half life in Sprague-Dawley rat at 1 mg/kg, iv administered as single dose by LC-MS/MS method. The series is classed as ADME, organism-based. As to conditions: in vivo, read-out: beta t1/2 (converted).
Series [13] in a line: AUC (0 to t) in Sprague-Dawley rat at 1 mg/kg, iv administered as single dose by LC-MS/MS method. As to conditions: in vivo. The series is classed as ADME, organism-based.
Series [14] in a line: AUC (0 to infinity) in Sprague-Dawley rat at 1 mg/kg, iv administered as single dose by LC-MS/MS method. It is filed as ADME, organism-based. Set-up: dose 1 mg/kg, route intravenous, time infinity. As to conditions: in vivo.
The nature of series [15]: Terminal half life in Sprague-Dawley rat at 5 mg/kg, sc by LC-MS/MS method. It is filed as ADME, organism-based. As to conditions: in vivo, read-out: beta t1/2 (converted).
A short description of series [16]: Tmax in Sprague-Dawley rat at 5 mg/kg, sc by LC-MS/MS method. As to conditions: in vivo. It is filed as ADME, organism-based.
Series [17] in a line: Cmax in Sprague-Dawley rat at 5 mg/kg, sc by LC-MS/MS method. The note with it: in vivo. Set-up: dose 5 mg/kg, route subcutaneous. The series is classed as ADME, organism-based.
Series [18] is described as follows: AUC (0 to t) in Sprague-Dawley rat at 5 mg/kg, sc by LC-MS/MS method. The note with it: in vivo. It is filed as ADME, organism-based.
A short description of series [19]: AUC (0 to infinity) in Sprague-Dawley rat at 5 mg/kg, sc by LC-MS/MS method. It is filed as ADME, organism-based. Further details: dose 5 mg/kg, route subcutaneous, time infinity. As to conditions: in vivo.
Series [20] in a line: Bioavailability in Sprague-Dawley rat at 5 mg/kg, sc by LC-MS/MS method. It is filed as ADME, organism-based. As to conditions: in vivo.
For a further series, the system named is Rattus norvegicus. Kind of series: Time above biochemical PRMT6 IC50 in Sprague-Dawley rat at 5 mg/kg, sc by LC-MS/MS method.

Chain of Protein arginine N-methyltransferase 8 (Q9NR22 whole entry): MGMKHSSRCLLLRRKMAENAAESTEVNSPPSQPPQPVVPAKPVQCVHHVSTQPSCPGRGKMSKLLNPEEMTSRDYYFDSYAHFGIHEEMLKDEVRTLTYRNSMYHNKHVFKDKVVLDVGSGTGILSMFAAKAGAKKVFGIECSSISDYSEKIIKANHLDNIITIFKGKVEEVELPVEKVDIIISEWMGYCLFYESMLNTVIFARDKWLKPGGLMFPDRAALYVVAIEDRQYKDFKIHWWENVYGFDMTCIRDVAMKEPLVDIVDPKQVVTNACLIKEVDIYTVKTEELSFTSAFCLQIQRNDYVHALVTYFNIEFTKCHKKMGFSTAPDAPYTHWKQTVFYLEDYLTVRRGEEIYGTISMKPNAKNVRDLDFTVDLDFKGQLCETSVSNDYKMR
T2 sequence (Q99873 whole entry): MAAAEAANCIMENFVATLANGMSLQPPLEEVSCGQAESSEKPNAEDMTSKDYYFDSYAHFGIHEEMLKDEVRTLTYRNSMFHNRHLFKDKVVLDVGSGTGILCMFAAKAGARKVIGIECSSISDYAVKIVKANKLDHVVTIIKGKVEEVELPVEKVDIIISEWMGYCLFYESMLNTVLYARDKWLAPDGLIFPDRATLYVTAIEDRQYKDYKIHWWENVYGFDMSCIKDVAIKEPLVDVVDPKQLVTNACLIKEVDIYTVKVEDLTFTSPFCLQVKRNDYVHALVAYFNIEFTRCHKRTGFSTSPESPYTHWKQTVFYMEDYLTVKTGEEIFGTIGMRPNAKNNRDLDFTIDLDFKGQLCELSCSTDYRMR

Take `CC(C)Oc1c(Cl)cc(-c2c[nH]nc2CN(C)CCN)cc1C(F)(F)F`: the values for the pIC50 in series [1] and in series [2] were 6.49 and 7.15, respectively.

Take `CC(C)Oc1ccc(-c2[nH]ncc2CN(C)CCN)cc1Cl`: in series [1], the pIC50 (commonly the IC50 on a negative log10 scale, so that one unit is a factor of ten) was 8.10.

As to `CNCCN(C)Cc1c[nH]nc1-c1cc(OCCC2CCCCC2)cc(C(F)(F)F)c1`, the pIC50 in [1] was 6.34; in [2], 7.68.

For `CNCCN(C)Cc1c[nH]nc1-c1cc(OCCc2ccccc2)cc(C(F)(F)F)c1`, the pIC50 was 6.49 in series [1] and 7.64 in [2].

`CNCCN(C)Cc1c[nH]nc1-c1ccc(OC(C)C)cc1`: the pIC50 in series [1] was 7.96.

On to `CNCCN(C)Cc1c[nH]nc1-c1cc(OC(CO)CC(C)C)cc(C(F)(F)F)c1` (stereo not drawn), for which the pIC50 in series [3] was below 4.70.

Take `CNCCN(C)Cc1c[nH]nc1-c1ccc(Oc2cccc(C(=O)N(C)C)c2)cc1`: the values for the pIC50 in series [1] and in series [2] were 8.52 and 6.75, respectively.

As to `CNCCN(C)Cc1n[nH]cc1-c1ccc(Oc2cccc(C(=O)N(C)C)c2)cc1`, the pIC50 in series [1] is 8.70; in series [2], 6.46.

Consider `CNCCN(C)Cc1cn[nH]c1-c1ccc(OC(CO)C(C)C)cc1` (stereo not drawn), for which the pIC50 in [4] was 7.57.

`CN(CCN)Cc1c[nH]nc1-c1ccc(OCCCN2CCOCC2)cc1`: the pIC50 in [1] is 7.89.

Turning to `CNCCN(C)Cc1n[nH]cc1-c1ccc(Oc2ccccc2C(=O)NC)cc1`, the figures for the pIC50 in series [1] and in series [2] were 8.30 and 7.19, respectively.

Regarding `CCOc1ccc(-c2[nH]ncc2CN(C)CCNC)cc1`, in [1], the pIC50 is 7.60.

Compound `CNCCN(C)Cc1cn[nH]c1-c1ccc(OC(C)C)c(Cl)c1` gave a pIC50 in series [1] of 8.00.

On to `CNCCN(C)Cc1c[nH]nc1-c1ccc(O[C@H]2C[C@H](OCCC3CCOCC3)C2)cc1`, for which the result in the series on A-375 was inactive. Also, the values for the pIC50 in [3] and in series [5] were 6.20 and 5.15, respectively. The fraction unbound (as a rule, free concentration divided by total concentration) at 1 µM in series [6] was 0.51; in series [7], 0.52. For the same compound, the Papp at 10 µM in [8] was 0.1 ×10⁻⁶ cm/s. Besides, the bioavailability – broadly, dose-corrected exposure relative to a reference, in per cent – in series [9] was below 5%; in [20], 65.6%. Moreover, the clearance (commonly the volume of plasma or blood freed of the substance per unit of time) in [10] stood at 19.7 mL/min/kg. For the same compound, the Vd in series [11] turned out to be 11.1 L/kg. In addition, the half-life in series [12] is 8.54 h; in series [15] it was 9.19 h. Moreover, the AUC(0-t) (usually the area under the concentration-time curve up to a stated or last time point) was 745 ng·h/mL in series [13] and 2460 ng·h/mL in series [18]. In addition, the AUC(0-inf) – broadly, the area under the concentration-time curve extrapolated to infinity – turned out to be 846 ng·h/mL in series [14] and 2780 ng·h/mL in [19]. In addition, in series [16], the Tmax – broadly, the time from dosing to the highest level – was determined as 0.444 h. In addition, the Cmax – broadly, the maximum level reached in the sampled fluid or tissue – in series [17] amounted to 844 ng/mL. For the same compound, the Time with Rattus norvegicus was above 12 h.
